Assay results from ChEMBL document CHEMBL4350968, “Structure Guided Design, Synthesis, and Biological Evaluation of Novel Benzosuberene Analogues as Inhibitors of Tubulin Polymerization” (J Med Chem, 2019).
Calls of active or inactive are those of the source. No cut-off for these calls is given here.

Tests used:
NCI-H460 = test: Cytotoxicity against human NCI-H460 cells assessed as growth inhibition measured after 48 hrs by SRB assay; assay type: functional; details: NCI-H460, 48 h
DU-145 = test: Cytotoxicity against human DU145 cells assessed as growth inhibition measured after 48 hrs by SRB assay; assay type: functional; details: DU-145, 48 h
Tubulin (Homo sapiens) [1] = target: T1, Tubulin (Homo sapiens) (UniProt P68371+Q9H4B7+P0DPH7+P68366+Q13509+Q71U36+P04350+Q3ZCM7+P07437+P68363+Q9BQE3+Q6PEY2+Q13885+Q9BVA1+Q9BUF5); test: Inhibition of [3H]colchicine binding to tubulin (unknown origin) at 5 uM measured after 10 mins by beckman scintillation counting method relative to control; assay type: protein-complex assay
In short: (§1)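 Each 0.1 mL mix held 1.0 µM tubulin, 5.0 µM [3H]colchicine, 5% DMSO and compound at 1.0 or 5.0 µM. Stabilising components were 1.0 M monosodium glutamate pH 6.6, 0.5 mg/mL BSA, 0.1 M glucose-1-phosphate, 1.0 mM MgCl2 and 1.0 mM GTP. After 10 min at 37 °C, reactions were stopped with ice-cold water and filtered on DEAE-cellulose. Bound label was counted and percent inhibition taken versus no-inhibitor samples, correcting for filter binding without tubulin.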

SK-OV-3 = test: Cytotoxicity against human SKOV3 cells assessed as growth inhibition measured after 48 hrs by SRB assay; assay type: functional; details: SK-OV-3, 48 h
Tubulin = Tubulin (Bos taurus, UniProt Q6B856+Q862L2+Q862F3); test: Inhibition of bovine brain tubulin polymerization preincubated for 15 mins followed by GTP addition and measured for 20 mins by turbidimetry-based spectrophotometric method
In short: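 Mixtures held 10 µM purified bovine brain tubulin, 0.8 M monosodium glutamate pH 6.6, 4% DMSO and varied compound concentrations. These were preincubated 15 min at 30 °C without GTP, then chilled to 0 °C, and GTP was added to 0.4 mM final. Temperature was raised to 30 °C and turbidity followed at 350 nm for 20 min.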

Tubulin (Homo sapiens) [2] = target: T1, Tubulin (Homo sapiens); test: Inhibition of [3H]colchicine binding to tubulin (unknown origin) at 1 uM measured after 10 mins by beckman scintillation counting method relative to control; assay type: protein-complex assay; in short: as §1
Tubulin (Homo sapiens) [3] = target: T1, Tubulin (Homo sapiens); test: Inhibition of [3H]colchicine binding to tubulin (unknown origin) at 0.5 uM measured after 10 mins by beckman scintillation counting method relative to control; assay type: protein-complex assay
Tubulin (Homo sapiens) [4] = target: T1, Tubulin (Homo sapiens); test: Inhibition of [3H]colchicine binding to tubulin (unknown origin) measured after 10 mins by beckman scintillation counting method relative to control; assay type: protein-complex assay
In short: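 The 0.1 mL mix held 1.0 µM tubulin, 5.0 µM [3H]colchicine, 5% DMSO and compound at 1.0 or 5.0 µM. It also held 1.0 M monosodium glutamate (pH 6.6), 0.5 mg/mL BSA, 0.1 M glucose-1-phosphate, 1.0 mM MgCl2 and 1.0 mM GTP. After 10 min at 37 °C the reaction was stopped on ice, the mix filtered through DEAE-cellulose and counted. Percent inhibition was taken against the no-inhibitor control, corrected for label bound without tubulin.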

[5] = Toxicity in Copenhagen rat xenografted with human PC3 cells harboring DAB2IP-luc at 80 mg/kg, ip measured after 4 to 24 hrs; assay type: organism-based; details: in vivo
[6] = Toxicity in Copenhagen rat xenografted with human PC3 cells harboring DAB2IP-luc at 40 mg/kg, ip measured after 48 hrs; assay type: organism-based; details: in vivo
PC-3 [7] = test: Induction of vascular damage in human PC3 cells harboring DAB2IP-luc xenografted in Copenhagen rat assessed as reduction in light emission at 80 mg/kg, ip measured after 4 to 24 hrs by Bioluminescence imaging analysis; assay type: functional, organism-based
In short: (§2)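 Male Copenhagen rats (about 6 weeks old, 100-120 g) were implanted s.c. in the right thigh with 5 X 10⁵ PC3-DAB2IP-luc cells in 30% Matrigel. Tumors were at least 1 cm in diameter before treatment. Prodrug in saline (25 mg/mL) was given IP, one rat per regimen. Under isoflurane, 120 mg/kg D-luciferin was injected s.c. fresh at baseline, 4 h and 24 h. Tumor ROI light emission was followed over about 30 min.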

PC-3 [8] = test: Induction of vascular damage in human PC3 cells harboring DAB2IP-luc xenografted in Copenhagen rat assessed as reduction in light emission at 40 mg/kg, ip measured after 24 to 48 hrs by Bioluminescence imaging analysis; assay type: functional, organism-based; in short: as §2
PC-3 [9] = test: Induction of vascular damage in human PC3 cells harboring DAB2IP-luc xenografted in Copenhagen rat assessed as reduction in light emission at 40 mg/kg, ip measured after 4 hrs by Bioluminescence imaging analysis; assay type: functional, organism-based; in short: as §2
PC-3 [10] = test: Induction of vascular damage in human PC3 cells harboring DAB2IP-luc xenografted in Copenhagen rat assessed as reduction in light emission at 10 mg/kg, ip administered 24 hrs prior to 40 mg/kg, ip dosing for 4 hrs followed by CA4P dosing at 30 mg/kg, ip and measured after 4 to 24 hrs by bioluminescence imaging analysis; assay type: functional, organism-based; in short: as §2
PC-3 [11] = test: Induction of vascular damage in human PC3 cells harboring DAB2IP-luc xenografted in Copenhagen rat assessed as reduction in light emission at 10 mg/kg, ip administered 6 hrs prior to 40 mg/kg, ip dosing and measured after 24 hrs by bioluminescence imaging analysis; assay type: functional, organism-based; in short: as §2
PC-3 [12] = test: Induction of vascular damage in human PC3 cells harboring DAB2IP-luc xenografted in Copenhagen rat assessed as reduction in light emission at 10 mg/kg, ip administered 6 hrs prior to 40 mg/kg, ip dosing and measured after 4 hrs by bioluminescence imaging analysis relative to control; assay type: functional; design: scale not given: the % may be the effect or the level left; in short: as §2
PC-3 [13] = test: Induction of vascular damage in human PC3 cells harboring DAB2IP-luc xenografted in Copenhagen rat assessed as reduction in light emission at 10 mg/kg, ip measured after 4 to 24 hrs by Bioluminescence imaging analysis; assay type: functional, organism-based; in short: as §2

Structure (SMILES)	GI50 (NCI-H460) [nM]	GI50 (DU-145) [nM]	inhibition (Tubulin (Homo sapiens) [1]) [%]	GI50 (SK-OV-3) [nM]	IC50 (Tubulin) [nM]	further results
COc1ccc2c(c1O)CCC(NC(C)=O)C=C2c1cc(OC)c(OC)c(OC)c1 (stereo not given)	334	1200	0.4	–	–	–
COc1ccc(/C=C\c2cc(OC)c(OC)c(OC)c2)cc1O [COMBRETASTATIN A4]	2.23	3.27	–	4.55	–	–
COc1ccc2c(c1C=O)CCCC=C2c1cc(OC)c(OC)c(OC)c1	84.7	40.2	61	57.2	3200	–
COc1ccc2c(c1O)CCCC(=O)C2(O)c1cc(OC)c(OC)c(OC)c1 (stereo not given)	47.6	141	72	31.4	1200	–
COc1ccc2c(c1O)CCCC(O)C2(O)c1cc(OC)c(OC)c(OC)c1 (stereo not given)	3860	4040	0	3030	> 20000	–
COc1ccc2c(c1C#N)CCCC=C2c1cc(OC)c(OC)c(OC)c1	434	860	62	64.8	1100	–
COc1ccc2c(c1C)CCCC(Br)=C2c1cc(OC)c(OC)c(OC)c1	449	423	–	312	4900	inhibition (Tubulin (Homo sapiens) [2]): 35%
COc1ccc2c(c1O)CC=CC=C2c1cc(OC)c(OC)c(OC)c1	58.1	–	95	–	480	inhibition (Tubulin (Homo sapiens) [3]): 68%
COc1cc(C2=CC(O)CCc3c2ccc(OC)c3OC)cc(OC)c1OC (stereo not given)	432	439	28	263	3800	–
COc1ccc2c(c1O)CCCCC2(O)c1cc(OC)c(OC)c(OC)c1 (stereo not given)	173	33	–	394	> 20000	–
COc1ccc2c(c1CO)CCCC=C2c1cc(OC)c(OC)c(OC)c1	62.8	–	76	–	630	–
CC(=O)O[C@H]1C(=O)[C@@]2(C)[C@H]([C@H](OC(=O)c3ccccc3)[C@]3(O)C[C@H](OC(=O)[C@H](O)[C@@H](NC(=O)c4ccccc4)c4ccccc4)C(C)=C1C3(C)C)[C@]1(OC(C)=O)CO[C@@H]1C[C@@H]2O [PACLITAXEL]	1.76	1.47	–	1.34	–	inhibition (Tubulin (Homo sapiens) [4]): inactive
COc1ccc2c(c1O)CCCC(Br)=C2c1cc(OC)c(OC)c(OC)c1	35.3	36.2	88	22.1	390	–
CCOC(=O)c1c(OC)ccc2c1CCCC=C2c1cc(OC)c(OC)c(OC)c1	353	631	47	299	1000	–
COCCOCCOc1c(OC)ccc2c1CCCC=C2c1cc(OC)c(OC)c(OC)c1	1900	5660	–	6520	> 20000	–
COc1ccc2c(c1O)CCCC=C2c1cc(OC)c(OC)c(OC)c1	–	–	95	–	850	inhibition (Tubulin (Homo sapiens) [2]): 73%
COc1cc(C2(O)C=CCCc3c2ccc(OC)c3OC)cc(OC)c1OC (stereo not given)	70500	26000	0	27200	> 20000	–
COc1cc(C2CCc3c(ccc(OC)c3OC)C(=O)C2)cc(OC)c1OC (stereo not given)	2000	4450	0	5770	> 20000	–
COc1cc(C2=CCCCc3c2ccc(OC)c3OCCO)cc(OC)c1OC	855	3760	–	3220	> 20000	–
COc1cc(C2=CC=CCc3c2ccc(OC)c3OP(=O)([O-])[O-])cc(OC)c1OC.[Na+].[Na+]	29.1	–	45	–	16000	Activity [5]: Non-Toxic; Activity [6]: Non-Toxic; Activity (PC-3 [7]): inactive; Activity (PC-3 [8]): inactive; Activity (PC-3 [9]): Active; Activity (PC-3 [10]): Active; Activity (PC-3 [11]): inactive; Activity (PC-3 [12]): 95%; Activity (PC-3 [13]): inactive
COc1ccc(/C=C\c2cc(OC)c(OC)c(OC)c2)cc1OP(=O)(O)O [FOSBRETABULIN DISODIUM]	1.94	3.23	–	1.19	–	–
COc1cccc2c1C(=O)c1c(O)c3c(c(O)c1C2=O)C[C@@](O)(C(=O)CO)C[C@@H]3O[C@H]1C[C@H](N)[C@H](O)[C@H](C)O1 [DOXORUBICIN]	123	134	–	78.9	–	–
COc1ccc2c(c1C#N)CCC=C2c1cc(OC)c(OC)c(OC)c1	60.5	25.2	73	38.4	370	–
